Test results reported in ChEMBL document CHEMBL2146476, “Discovery of selective glucocorticoid receptor modulator MK-5932” (Bioorg Med Chem, 2011).
The source made the active and inactive calls. No cut-off for these calls is given here.

Key:
[1] = biological target: T1, Glucocorticoid receptor (Homo sapiens) (UniProt P04150); assay: Transrepression activity at glucocorticoid receptor in human LPS and TPA-stimulated U937 cells assessed as effect on glucocorticoid-induced TNFalpha repression by beta lactamase reporter gene assay relative to dexamethasone; assay type: cell-based; conditions: U-937
T1 sequence (whole entry): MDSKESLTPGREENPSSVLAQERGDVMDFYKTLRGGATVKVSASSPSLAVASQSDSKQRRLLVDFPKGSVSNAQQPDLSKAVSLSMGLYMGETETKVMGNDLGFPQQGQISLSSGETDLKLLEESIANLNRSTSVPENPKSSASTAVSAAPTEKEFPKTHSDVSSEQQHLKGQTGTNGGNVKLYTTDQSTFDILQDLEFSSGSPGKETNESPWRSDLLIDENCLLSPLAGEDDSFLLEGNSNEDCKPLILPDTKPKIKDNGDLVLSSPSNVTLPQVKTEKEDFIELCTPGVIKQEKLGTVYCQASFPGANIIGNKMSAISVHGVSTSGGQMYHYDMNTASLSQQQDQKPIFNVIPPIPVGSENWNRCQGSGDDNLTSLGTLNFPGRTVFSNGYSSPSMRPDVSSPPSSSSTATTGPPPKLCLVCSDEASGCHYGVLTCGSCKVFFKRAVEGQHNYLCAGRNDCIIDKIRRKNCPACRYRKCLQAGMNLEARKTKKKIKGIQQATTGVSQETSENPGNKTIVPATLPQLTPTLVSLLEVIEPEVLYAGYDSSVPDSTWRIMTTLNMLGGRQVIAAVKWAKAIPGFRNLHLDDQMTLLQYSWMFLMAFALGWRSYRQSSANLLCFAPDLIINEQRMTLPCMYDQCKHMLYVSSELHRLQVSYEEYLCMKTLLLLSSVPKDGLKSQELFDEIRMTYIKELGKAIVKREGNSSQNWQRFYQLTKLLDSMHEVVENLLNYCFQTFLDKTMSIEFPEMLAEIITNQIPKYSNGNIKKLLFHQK
Method in brief: (§1)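 U937 cells stably carrying a β-lactamase reporter driven by the human TNF-α promoter (-1083 to +182), in 5% charcoal-stripped FBS. Stimulated with 1 µg/mL LPS plus 50 ng/mL TPA, compound exposure 16 h. β-Lactamase read out. Activity expressed as percent of the span between DMSO and 100 nM dexamethasone controls. Mean of at least three runs.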

[2] = biological target: T1, Glucocorticoid receptor (Homo sapiens); assay: Transactivation activity at GR-mediated modulation of MMTV promoter activity in human A549 cells transfected with luciferase gene linked to MMTV promoter after 16 hrs by luciferase reporter gene assay relative to dexamethasone; assay type: cell-based
Method in brief: (§2)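 HeLa or A549 cells transiently transfected with a luciferase reporter under the MMTV promoter (two GREs), in 10% charcoal-stripped FBS. Compound exposure 16 h, then luciferase measured. Activity expressed as percent of the span between DMSO and dexamethasone controls. Mean of at least three runs.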

[3] = biological target: T1, Glucocorticoid receptor (Homo sapiens); assay: Transactivation activity at GR-mediated modulation of MMTV promoter activity in human HeLa cells transfected with luciferase gene linked to MMTV promoter after 16 hrs by luciferase reporter gene assay relative to dexamethasone; assay type: cell-based; method in brief: as §2
Glucocorticoid receptor = biological target: T2, Glucocorticoid receptor (Homo sapiens, UniProt P04150); assay: Displacement of [3H]-dexamethasone from human full length GR expressed in insect Sf21 cells
T2 sequence (P04150 whole entry): T1 sequence (whole entry)
Method in brief: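 Human full-length GR expressed in insect cells, incubated with compound and 3H-dexamethasone overnight at 4 °C. Bound radioactivity quantified after filtration capture. Nonspecific binding defined with excess unlabelled dexamethasone. Mean of at least two runs.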

[4] = biological target: T1, Glucocorticoid receptor (Homo sapiens); assay: Transactivation activity at GR-mediated modulation of MMTV promoter activity in human A549 cells transfected with luciferase gene linked to MMTV promoter after 16 hrs by luciferase reporter gene assay; assay type: cell-based; method in brief: as §2
[5] = biological target: T1, Glucocorticoid receptor (Homo sapiens); assay: Transactivation activity at GR-mediated modulation of MMTV promoter activity in human HeLa cells transfected with luciferase gene linked to MMTV promoter after 16 hrs by luciferase reporter gene assay; assay type: cell-based; method in brief: as §2
[6] = Drug uptake in oxazolone-induced Sprague-Dawley rat chronic dermatitis model at 20 mg/kg, po; assay type: ADME, organism-based; design: dose 20 mg/kg, route oral; conditions: in vivo, read-out: Drug uptake
Method in brief: (§3)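 Exposure measured in female Sprague-Dawley rats in the oxazolone chronic dermatitis model: sensitization Day 0, ear challenge Days 7 and 9, daily oral dosing for 7 d from Day 7. Exposure expressed as µM h. Blood collected ~4-5 h after last dose.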

Rattus norvegicus [7] = assay: Drug metabolism in oxazolone-induced Sprague-Dawley rat chronic dermatitis model assessed as 2-{2-[(4aS,5R)-1-(4-fluorophenyl)-5-hydroxy-4amethyl- 1,4,4a,5,6,7-hexahydrocyclopenta[f]indazol-5-yl]ethyl}benzamide level at 20 mg/kg, po; assay type: ADME, organism-based; design: dose 20 mg/kg, route oral; conditions: in vivo
[8] = biological target: T1, Glucocorticoid receptor (Homo sapiens); assay: Transrepression activity at glucocorticoid receptor in human LPS and TPA-stimulated U937 cells assessed as effect on glucocorticoid-induced TNFalpha repression by beta lactamase reporter gene assay; assay type: cell-based; conditions: U-937; method in brief: as §1
[9] = Drug uptake in oxazolone-induced Sprague-Dawley rat chronic dermatitis model at 15 mg/kg, po; assay type: ADME, organism-based; design: dose 15 mg/kg, route oral; conditions: in vivo, read-out: Drug uptake; method in brief: as §3
Rattus norvegicus [10] = assay: Drug metabolism in oxazolone-induced Sprague-Dawley rat chronic dermatitis model assessed as 2-fluoro-6-(2-((4aS,5R)-1-(4-fluorophenyl)-5-hydroxy-4a-methyl-1,4,4a,5,6,7-hexahydrocyclopenta[f]indazol-5-yl)ethyl)-N-(1-(hydroxymethyl)cyclopropyl)benzamide level at 15 mg/kg, po; conditions: in vivo
[11] = Drug uptake in oxazolone-induced Sprague-Dawley rat chronic dermatitis model at 5 mg/kg, po; assay type: ADME, organism-based; design: dose 5 mg/kg, route oral; conditions: in vivo, read-out: Drug uptake; method in brief: as §3
[12] = Drug uptake in oxazolone-induced Sprague-Dawley rat chronic dermatitis model at 25 mg/kg, po; assay type: ADME, organism-based; design: dose 25 mg/kg, route oral; conditions: in vivo, read-out: Drug uptake; method in brief: as §3
Rattus norvegicus [13] = assay: Antiinflammatory activity in oxazolone-induced Sprague-Dawley rat chronic dermatitis model at 0.5 to 5 mg/kg, po qd administered after 7 days of oxazolone sensitization measured after 4 to 5 hrs last post treatment on day 14; assay type: functional, organism-based
Method in brief: (§4)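 Intact 6-month-old female Sprague-Dawley rats sensitized with oxazolone on ventral abdomen on Day 0. One randomly selected ear challenged with oxazolone on Days 7 and 9, other ear given vehicle. Daily oral dosing for 7 d from Day 7, with 6-methylprednisolone or DEX as positive controls. Blood taken ~4-5 h after last dose for plasma insulin. Inflammation read as inter-ear thickness difference.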

Rattus norvegicus [14] = assay: Toxicity in oxazolone-induced Sprague-Dawley rat chronic dermatitis model assessed as increase in plasma insulin level at 0.5 to 5 mg/kg, po qd administered after 7 days of oxazolone sensitization measured after 4 to 5 hrs last post treatment on day 14; assay type: organism-based; design: route oral; conditions: in vivo; method in brief: as §4

SMILES	Emax [1] [%]	Emax [2] [%]	Emax [3] [%]	Ki (Glucocorticoid receptor) [nM]	IP [4] [nM]	IP [5] [nM]	AUC [6] [µM·h]	Drug metabolism (Rattus norvegicus [7]) [µM·h]	IP [8] [nM]	AUC [9] [µM·h]	Drug metabolism (Rattus norvegicus [10]) [µM·h]	AUC [11] [µM·h]	AUC [12] [µM·h]	Activity (Rattus norvegicus [13])	Activity (Rattus norvegicus [14])
CNC(=O)c1cccc(CC[C@]2(O)CCC3=Cc4c(cnn4-c4ccc(F)cc4)C[C@@]32C)c1	< 10	< 10	< 10	15	–	–	–	–	–	–	–	–	–	–	–
CCNC(=O)c1ccccc1CC[C@]1(O)CCC2=Cc3c(cnn3-c3ccc(F)cc3)C[C@@]21C	65	51	38	2	39	107	75	50	88	–	–	–	–	–	–
C[C@]12Cc3cnn(-c4ccc(F)cc4)c3C=C1CC[C@@]2(O)CCc1cc(F)ccc1C(N)=O	70	120	47	< 1	36	58	–	–	89	–	–	–	–	–	–
CCCNC(=O)c1ccccc1CC[C@]1(O)CCC2=Cc3c(cnn3-c3ccc(F)cc3)C[C@@]21C	50	29	17	2	81	85	–	–	127	–	–	–	–	–	–
CCCNC(=O)c1c(F)cccc1CC[C@]1(O)CCC2=Cc3c(cnn3-c3ccc(F)cc3)C[C@@]21C	72	25	17	< 1	26	43	–	–	30	–	–	–	–	–	–
CC1(NC(=O)c2c(F)cccc2CC[C@]2(O)CCC3=Cc4c(cnn4-c4ccc(F)cc4)C[C@@]32C)CC1	81	41	33	< 1	32	27	–	–	20	64	3.8	–	–	–	–
C[C@]12Cc3cnn(-c4ccc(F)cc4)c3C=C1CC[C@@]2(O)CCc1ccccc1C(N)=O	82	60	66	2	61	130	–	–	56	–	–	134	199	–	–
C[C@]12Cc3cnn(-c4ccc(F)cc4)c3C=C1CC[C@@]2(O)CCc1cccc(F)c1C(N)=O	84	75	58	< 1	9	11	–	–	10	–	–	–	–	–	–
CC(C)NC(=O)c1ccccc1CC[C@]1(O)CCC2=Cc3c(cnn3-c3ccc(F)cc3)C[C@@]21C	62	48	30	4	60	83	–	–	170	–	–	–	–	–	–
C[C@]12Cc3cnn(-c4ccc(F)cc4)c3C=C1CC[C@@]2(O)CCc1cccc(F)c1C(=O)NC1(CO)CC1	96	104	79	3	23	35	–	–	24	–	–	–	–	–	–
C[C@@]12C(=Cc3c(cnn3-c3ccc(F)cc3)C1O)CC[C@@]2(O)CCc1ccc(F)cc1C(N)=O (stereo not given in full)	6	< 5	< 5	58	–	–	–	–	–	–	–	–	–	–	–
CC(C)(C)NC(=O)c1ccccc1CC[C@]1(O)CCC2=Cc3c(cnn3-c3ccc(F)cc3)C[C@@]21C	79	23	14	10	212	108	–	–	246	–	–	–	–	–	–
CNC(=O)c1ccccc1CC[C@]1(O)CCC2=Cc3c(cnn3-c3ccc(F)cc3)C[C@@]21C	50	49	48	2	193	317	–	–	263	–	–	–	–	–	–
C=CCNC(=O)c1ccccc1CC[C@]1(O)CCC2=Cc3c(cnn3-c3ccc(F)cc3)C[C@@]21C	62	37	21	1	62	93	–	–	123	–	–	–	–	–	–
CNC(=O)c1ccc(CC[C@]2(O)CCC3=Cc4c(cnn4-c4ccc(F)cc4)C[C@@]32C)cc1	12	< 10	< 10	155	–	–	–	–	–	–	–	–	–	–	–
C[C@H]1C[C@@H]2[C@H]([C@@H](O)C[C@@]3(C)[C@H]2CC[C@]3(O)C(=O)CO)[C@@]2(C)C=CC(=O)C=C12 [METHYLPREDNISOLONE]	–	–	–	–	–	–	–	–	–	–	–	–	–	Active	Toxic
C[C@]12Cc3cnn(-c4ccc(F)cc4)c3C=C1CC[C@@]2(O)CCc1c(F)cccc1C(N)=O	90	82	89	< 1	6	7	–	–	3	–	–	–	–	–	–
C=C(C)CNC(=O)c1c(F)cccc1CC[C@]1(O)CCC2=Cc3c(cnn3-c3ccc(F)cc3)C[C@@]21C	67	24	16	< 1	95	132	–	–	119	–	–	–	–	–	–
CC(C)(CO)NC(=O)c1ccccc1CC[C@]1(O)CCC2=Cc3c(cnn3-c3ccc(F)cc3)C[C@@]21C	88	83	71	1	33	30	–	–	26	–	–	–	–	–	–
CCNC(=O)c1ccccc1CC[C@]1(O)CCC2=Cc3c(cnn3-c3ccc(F)cc3)C(O)[C@@]21C (stereo not given in full)	34	20	6	40	1560	1320	–	–	958	–	–	–	–	–	–
C[C@]12Cc3cnn(-c4ccc(F)cc4)c3C=C1[C@H](O)C[C@@]2(O)CCc1ccc(F)cc1C(N)=O	< 5	< 5	< 5	> 400	–	–	–	–	–	–	–	–	–	–	–
Cc1cc2cnn(-c3ccc(F)cc3)c2cc1CCC(=O)CCc1ccc(F)cc1C(=O)O	< 5	< 5	< 5	> 400	–	–	–	–	–	–	–	–	–	–	–
